Results taken from ChEMBL document CHEMBL1156952, “Synthesis and biological evaluations of novel bendazac lysine analogues as potent anticataract agents” (Bioorg Med Chem Lett, 2010).

Tests used:
[1] = Aqueous solubility of the compound; format: physicochemical; conditions: water (aqueous)
[2] = Anticataract activity against FeCl3/H2O2-induced cataract in rat lens assessed as slight degree of opacificaion at 0.5 mM treated 1 hr before FeCl3/H2O2 challenge measured after 24 hrs; format: functional, Lens of camera-type eye
Method in brief: (§1)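 Isolated rat lenses were cultured in DMEM and challenged with FeCl3 (0.02%) plus H2O2 (0.5%). Compounds were added at 0.5 mM to the medium of transparent lenses, with a challenged, untreated control. Lenses were scored as the percentage at each opacification grade (−, +, ++, +++).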

[3] = Anticataract activity against FeCl3/H2O2-induced cataract in rat lens assessed as extensive mature nuclear opacity at 0.5 mM treated 1 hr before FeCl3/H2O2 challenge measured after 24 hrs; format: functional, Lens of camera-type eye; method in brief: as §1
[4] = Anticataract activity against FeCl3/H2O2-induced cataract in rabbit lens assessed as extensive mature nuclear opacity at 0.5 mM treated 1 hr before FeCl3/H2O2 challenge measured after 24 hrs; format: functional, Oryctolagus cuniculus, Lens of camera-type eye
[5] = Anticataract activity against FeCl3/H2O2-induced cataract in rabbit lens assessed as absence of opacificaion at 0.5 mM treated 1 hr before FeCl3/H2O2 challenge measured after 24 hrs; format: functional, Oryctolagus cuniculus, Lens of camera-type eye
[6] = Anticataract activity against FeCl3/H2O2-induced cataract in rat lens assessed as absence of opacificaion at 0.5 mM treated 1 hr before FeCl3/H2O2 challenge measured after 24 hrs; format: functional, Lens of camera-type eye; method in brief: as §1
[7] = Anticataract activity against FeCl3/H2O2-induced cataract in rabbit lens assessed as middle degree of opacificaion at 0.5 mM treated 1 hr before FeCl3/H2O2 challenge measured after 24 hrs; format: functional, Oryctolagus cuniculus, Lens of camera-type eye
[8] = Anticataract activity against FeCl3/H2O2-induced cataract in rabbit lens assessed as slight degree of opacificaion at 0.5 mM treated 1 hr before FeCl3/H2O2 challenge measured after 24 hrs; format: functional, Oryctolagus cuniculus, Lens of camera-type eye
[9] = Anticataract activity against FeCl3/H2O2-induced cataract in rat lens assessed as middle degree of opacificaion at 0.5 mM treated 1 hr before FeCl3/H2O2 challenge measured after 24 hrs; format: functional, Lens of camera-type eye; method in brief: as §1
[10] = Anticataract activity against FeCl3/H2O2-induced cataract in rabbit lens assessed as middle degree of opacificaion at 10 mM treated 1 hr before FeCl3/H2O2 challenge measured after 24 hrs; format: functional, Oryctolagus cuniculus, Lens of camera-type eye
[11] = Anticataract activity against FeCl3/H2O2-induced cataract in rabbit lens assessed as slight degree of opacificaion at 10 mM treated 1 hr before FeCl3/H2O2 challenge measured after 24 hrs; format: functional, Oryctolagus cuniculus, Lens of camera-type eye
[12] = Anticataract activity against FeCl3/H2O2-induced cataract in rabbit lens assessed as absence of opacificaion at 10 mM treated 1 hr before FeCl3/H2O2 challenge measured after 24 hrs; format: functional, Oryctolagus cuniculus, Lens of camera-type eye
[13] = Anticataract activity against FeCl3/H2O2-induced cataract in rabbit lens assessed as extensive mature nuclear opacity at 10 mM treated 1 hr before FeCl3/H2O2 challenge measured after 24 hrs; format: functional, Oryctolagus cuniculus, Lens of camera-type eye
Oryctolagus cuniculus [14] = species: Oryctolagus cuniculus; test: Induction of total-antioxidant capacity level in rabbit lens homogenates at 5 mM (Rvb= 0.04 u/mg); format: functional, tissue-based; conditions: Lens of camera-type eye
Method in brief: (§2)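 Rabbit lenses were cultured in DMEM under FeCl3 (0.02%) plus H2O2 (2%) challenge, with compound at 5, 10 or 15 mM in the medium. Each group's lenses were then homogenized. Water-soluble protein, total antioxidant capacity and malondialdehyde were each measured in the homogenate with a reagent kit.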

Oryctolagus cuniculus [15] = species: Oryctolagus cuniculus; test: Reduction of malondialdehyde level in rabbit lens homogenates at 5 mM (Rvb= 0.46 +/-0.27 nmol/mg); format: functional, tissue-based; conditions: Lens of camera-type eye; method in brief: as §2
Oryctolagus cuniculus [16] = species: Oryctolagus cuniculus; test: Induction of water-solvent protein level in rabbit lens homogenates at 5 mM (Rvb= 7.40 +/-0.73 mg/mL); format: functional, tissue-based; conditions: Lens of camera-type eye; method in brief: as §2
Oryctolagus cuniculus [17] = species: Oryctolagus cuniculus; test: Induction of total-antioxidant capacity level in rabbit lens homogenates at 15 mM (Rvb= 0.04 u/mg); format: functional, tissue-based; conditions: Lens of camera-type eye; method in brief: as §2
Oryctolagus cuniculus [18] = species: Oryctolagus cuniculus; test: Anticataract activity against FeCl3/H2O2-induced cataract in rabbit lens treated 1 hr before FeCl3/H2O2 challenge measured after 24 hrs; format: functional, tissue-based; conditions: Lens of camera-type eye
Oryctolagus cuniculus [19] = species: Oryctolagus cuniculus; test: Reduction of malondialdehyde level in rabbit lens homogenates at 10 mM (Rvb= 0.46 +/-0.27 nmol/mg); format: functional, tissue-based; conditions: Lens of camera-type eye; method in brief: as §2
Oryctolagus cuniculus [20] = species: Oryctolagus cuniculus; test: Induction of total-antioxidant capacity level in rabbit lens homogenates at 10 mM (Rvb= 0.04 u/mg); format: functional, tissue-based; conditions: Lens of camera-type eye; method in brief: as §2
Oryctolagus cuniculus [21] = species: Oryctolagus cuniculus; test: Reduction of malondialdehyde level in rabbit lens homogenates at 15 mM (Rvb= 0.46 +/-0.27 nmol/mg); format: functional, tissue-based; conditions: Lens of camera-type eye; method in brief: as §2

O=C([O-])C(Oc1nn(Cc2ccc(Cl)cc2)c2ccccc12)C(=O)[O-].[K+].[K+]
solubility [1]: < 1 mg/mL

Cc1ccc(Cn2nc(OC(C(=O)O)C(=O)O)c3ccccc32)cc1
solubility [1]: < 1 mg/mL

NCCCC[C@H](N)C(=O)O.O=C(O)C(Oc1nn(Cc2cccc(Cl)c2)c2ccccc12)C(=O)O
Activity [2]: 55%
solubility [1]: 195 mg/mL
Activity [3]: 15%
Activity [4]: 65%
Activity [5]: 0%
Activity [6]: 0%
Activity [7]: 35%
Activity [8]: 0%
Activity [9]: 30%

O=C([O-])C(Oc1nn(Cc2cccc(Cl)c2)c2ccccc12)C(=O)[O-].[Na+].[Na+]
solubility [1]: 1.2 mg/mL

O=C(O)C(Oc1nn(Cc2ccc(Cl)cc2)c2ccccc12)C(=O)O
solubility [1]: < 1 mg/mL

Cc1ccc(Cn2nc(OC(C(=O)[O-])C(=O)[O-])c3ccccc32)cc1.[K+].[K+]
solubility [1]: < 1 mg/mL

O=C([O-])C(Oc1nn(Cc2cccc(F)c2)c2ccccc12)C(=O)[O-].[Na+].[Na+]
Activity [2]: 60%
solubility [1]: 3.2 mg/mL
Activity [3]: 5%
Activity [4]: 0%
Activity [5]: 0%
Activity [6]: 0%
Activity [7]: 20%
Activity [8]: 80%
Activity [9]: 35%

NCCCC[C@H](N)C(=O)O.O=C(O)COc1nn(Cc2ccccc2)c2ccccc12 [BENDAZAC LYSINE]
Activity [2]: 55%
solubility [1]: 93.8 mg/mL
Activity [3]: 5%
Activity [4]: 0%
Activity [10]: 15%
Activity [5]: 0%
Activity [6]: 0%
Activity [7]: 25%
Activity [11]: 65%
Activity [8]: 75%
Activity [12]: 20%
Activity [9]: 40%
Activity [13]: 0%

O=C(O)COc1nn(Cc2ccccc2)c2ccccc12
T-AOC level (Oryctolagus cuniculus [14]): 0.17 U/mg
MDA level (Oryctolagus cuniculus [15]): 0.22 nmol/mg
WSP level (Oryctolagus cuniculus [16]): 9.34 mg/mL

O=C([O-])C(Oc1nn(Cc2ccccc2)c2ccccc12)C(=O)[O-].[K+].[K+]
Activity [2]: 0%
solubility [1]: 2.2 mg/mL
Activity [3]: 50%
Activity [4]: 30%
Activity [5]: 0%
Activity [6]: 0%
Activity [7]: 40%
Activity [8]: 30%
Activity [9]: 50%

N[C@@H](Cc1c[nH]cn1)C(=O)O.O=C(O)C(Oc1nn(Cc2cccc(F)c2)c2ccccc12)C(=O)O
solubility [1]: 56.6 mg/mL

NCCCC[C@H](N)C(=O)O.O=C(O)C(Oc1nn(Cc2ccc(Cl)cc2)c2ccccc12)C(=O)O
solubility [1]: 312 mg/mL

N[C@@H](Cc1c[nH]cn1)C(=O)O.O=C(O)C(Oc1nn(Cc2ccccc2)c2ccccc12)C(=O)O
T-AOC level (Oryctolagus cuniculus [14]): 0.21 U/mg
MDA level (Oryctolagus cuniculus [15]): 0.04 nmol/mg
T-AOC level (Oryctolagus cuniculus [17]): 0.34 U/mg
Activity (Oryctolagus cuniculus [18]): Dose-dependent effect
MDA level (Oryctolagus cuniculus [19]): 0.03 nmol/mg
T-AOC level (Oryctolagus cuniculus [20]): 0.64 U/mg
MDA level (Oryctolagus cuniculus [21]): 0.08 nmol/mg
WSP level (Oryctolagus cuniculus [16]): 13 mg/mL

N[C@@H](Cc1c[nH]cn1)C(=O)O.O=C(O)C(Oc1nn(Cc2ccc(Cl)cc2)c2ccccc12)C(=O)O
solubility [1]: 51 mg/mL
